Test results as given in ChEMBL document CHEMBL3352325, “Synthesis and biological evaluation of novel aniline-derived asiatic acid derivatives as potential anticancer agents” (Eur J Med Chem, 2014).

tested on: MGC-803; assay: Cytotoxicity against human MGC803 cells after 48 hrs by MTT assay; type: functional, cell-based; conditions: MGC-803, 48 h
In short: (§1)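 Cells grown in medium with 10% heat-inactivated FBS, 5% CO2, 37 °C. Compounds given in medium with 1% DMSO at 1.25–20 graded concentrations; 1% DMSO medium served as control. MTT (5 mg/mL) added, formazan dissolved in DMSO, absorbance read at 570/630 nm. Survival expressed relative to negative control. IC50 by Bliss method (n=5), at least three independent experiments, mean ± SD.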

Q: With C[C@H]1[C@H](C)CC[C@]2(C(=O)Nc3cccc(Cl)c3)CC[C@]3(C)C(=CC(=O)[C@@H]4[C@@]5(C)C[C@@H](O)[C@H](O)[C@@](C)(CO)[C@@H]5CC[C@]43C)[C@H]12 as the compound, how does the IC50 read?
A: Its IC50 is 19.4 µM.

Q: With Cc1cccc(NC(=O)[C@]23CC[C@@H](C)[C@H](C)[C@H]2C2=CC(=O)[C@@H]4[C@@]5(C)C[C@@H](O)[C@H](O)[C@@](C)(CO)[C@@H]5CC[C@@]4(C)[C@]2(C)CC3)c1 as the compound, how does the IC50 read?
A: The IC50 was 21.2 µM.

Q: With Cc1ccc(NC(=O)[C@]23CC[C@@H](C)[C@H](C)[C@H]2C2=CC(=O)[C@@H]4[C@@]5(C)C[C@@H](O)[C@H](O)[C@@](C)(CO)[C@@H]5CC[C@@]4(C)[C@]2(C)CC3)cc1Cl as the compound, how does the IC50 read?
A: Its IC50 is 20.1 µM.

Q: With C[C@H]1[C@H](C)CC[C@]2(C(=O)Nc3cccc(Br)c3)CC[C@]3(C)C(=CC(=O)[C@@H]4[C@@]5(C)C[C@@H](O)[C@H](O)[C@@](C)(CO)[C@@H]5CC[C@]43C)[C@H]12 as the compound, how does the IC50 read?
A: Its IC50 is 15.5 µM.

Q: With C[C@H]1[C@H](C)CC[C@]2(C(=O)Nc3ccc(Br)c(F)c3)CC[C@]3(C)C(=CC(=O)[C@@H]4[C@@]5(C)C[C@@H](O)[C@H](O)[C@@](C)(CO)[C@@H]5CC[C@]43C)[C@H]12 as the compound, how does the IC50 read?
A: Its IC50 is 16 µM.

tested on: NCI-H460; assay: Cytotoxicity against human NCI-H460 cells after 48 hrs by MTT assay; type: functional, cell-based; conditions: NCI-H460, 48 h; in short: as §1

Q: With C[C@H]1[C@H](C)CC[C@]2(C(=O)Nc3cccc(Cl)c3)CC[C@]3(C)C(=CC(=O)[C@@H]4[C@@]5(C)C[C@@H](O)[C@H](O)[C@@](C)(CO)[C@@H]5CC[C@]43C)[C@H]12 as the compound, how does the IC50 read?
A: The IC50 was 24.4 µM.

Q: With Cc1cccc(NC(=O)[C@]23CC[C@@H](C)[C@H](C)[C@H]2C2=CC(=O)[C@@H]4[C@@]5(C)C[C@@H](O)[C@H](O)[C@@](C)(CO)[C@@H]5CC[C@@]4(C)[C@]2(C)CC3)c1 as the compound, how does the IC50 read?
A: Its IC50 is 21.8 µM.

Q: With Cc1ccc(NC(=O)[C@]23CC[C@@H](C)[C@H](C)[C@H]2C2=CC(=O)[C@@H]4[C@@]5(C)C[C@@H](O)[C@H](O)[C@@](C)(CO)[C@@H]5CC[C@@]4(C)[C@]2(C)CC3)cc1Cl as the compound, how does the IC50 read?
A: Its IC50 is 19.1 µM.

Q: For C[C@H]1[C@H](C)CC[C@]2(C(=O)Nc3cccc(Br)c3)CC[C@]3(C)C(=CC(=O)[C@@H]4[C@@]5(C)C[C@@H](O)[C@H](O)[C@@](C)(CO)[C@@H]5CC[C@]43C)[C@H]12, which IC50 is on record?
A: Its IC50 is 24.8 µM.

Q: For C[C@H]1[C@H](C)CC[C@]2(C(=O)Nc3ccc(Br)c(F)c3)CC[C@]3(C)C(=CC(=O)[C@@H]4[C@@]5(C)C[C@@H](O)[C@H](O)[C@@](C)(CO)[C@@H]5CC[C@]43C)[C@H]12, which IC50 is on record?
A: Its IC50 is 16.4 µM.

tested on: HepG2; assay: Cytotoxicity against human HepG2 cells after 48 hrs by MTT assay; type: functional, cell-based; conditions: HepG2, 48 h; in short: as §1

Q: With C[C@H]1[C@H](C)CC[C@]2(C(=O)Nc3cccc(Cl)c3)CC[C@]3(C)C(=CC(=O)[C@@H]4[C@@]5(C)C[C@@H](O)[C@H](O)[C@@](C)(CO)[C@@H]5CC[C@]43C)[C@H]12 as the compound, how does the IC50 read?
A: Its IC50 is 11.6 µM.

Q: For Cc1cccc(NC(=O)[C@]23CC[C@@H](C)[C@H](C)[C@H]2C2=CC(=O)[C@@H]4[C@@]5(C)C[C@@H](O)[C@H](O)[C@@](C)(CO)[C@@H]5CC[C@@]4(C)[C@]2(C)CC3)c1, which IC50 is on record?
A: Its IC50 is 19.4 µM.

Q: With Cc1ccc(NC(=O)[C@]23CC[C@@H](C)[C@H](C)[C@H]2C2=CC(=O)[C@@H]4[C@@]5(C)C[C@@H](O)[C@H](O)[C@@](C)(CO)[C@@H]5CC[C@@]4(C)[C@]2(C)CC3)cc1Cl as the compound, how does the IC50 read?
A: Its IC50 is 18.4 µM.

Q: Which IC50 does the source give for C[C@H]1[C@H](C)CC[C@]2(C(=O)Nc3cccc(Br)c3)CC[C@]3(C)C(=CC(=O)[C@@H]4[C@@]5(C)C[C@@H](O)[C@H](O)[C@@](C)(CO)[C@@H]5CC[C@]43C)[C@H]12 here?
A: Its IC50 is 20.4 µM.

Q: For C[C@H]1[C@H](C)CC[C@]2(C(=O)Nc3ccc(Br)c(F)c3)CC[C@]3(C)C(=CC(=O)[C@@H]4[C@@]5(C)C[C@@H](O)[C@H](O)[C@@](C)(CO)[C@@H]5CC[C@]43C)[C@H]12, which IC50 is on record?
A: The IC50 was 28.4 µM.

tested on: HeLa; assay: Cytotoxicity against human HeLa cells after 48 hrs by MTT assay; type: functional, cell-based; conditions: not given; in short: as §1

Q: With C[C@H]1[C@H](C)CC[C@]2(C(=O)Nc3cccc(Cl)c3)CC[C@]3(C)C(=CC(=O)[C@@H]4[C@@]5(C)C[C@@H](O)[C@H](O)[C@@](C)(CO)[C@@H]5CC[C@]43C)[C@H]12 as the compound, how does the IC50 read?
A: Its IC50 is 14.2 µM.

Q: Which IC50 does the source give for Cc1cccc(NC(=O)[C@]23CC[C@@H](C)[C@H](C)[C@H]2C2=CC(=O)[C@@H]4[C@@]5(C)C[C@@H](O)[C@H](O)[C@@](C)(CO)[C@@H]5CC[C@@]4(C)[C@]2(C)CC3)c1 here?
A: Its IC50 is 14.6 µM.

Q: Which IC50 does the source give for Cc1ccc(NC(=O)[C@]23CC[C@@H](C)[C@H](C)[C@H]2C2=CC(=O)[C@@H]4[C@@]5(C)C[C@@H](O)[C@H](O)[C@@](C)(CO)[C@@H]5CC[C@@]4(C)[C@]2(C)CC3)cc1Cl here?
A: The IC50 was 16 µM.

Q: For C[C@H]1[C@H](C)CC[C@]2(C(=O)Nc3cccc(Br)c3)CC[C@]3(C)C(=CC(=O)[C@@H]4[C@@]5(C)C[C@@H](O)[C@H](O)[C@@](C)(CO)[C@@H]5CC[C@]43C)[C@H]12, which IC50 is on record?
A: Its IC50 is 16.2 µM.

Q: Which IC50 does the source give for C[C@H]1[C@H](C)CC[C@]2(C(=O)Nc3ccc(Br)c(F)c3)CC[C@]3(C)C(=CC(=O)[C@@H]4[C@@]5(C)C[C@@H](O)[C@H](O)[C@@](C)(CO)[C@@H]5CC[C@]43C)[C@H]12 here?
A: The IC50 was 9.71 µM.

tested on: not listed separately; assay: Cytotoxicity against human SMMC-7404 cells after 48 hrs by MTT assay; type: functional, cell-based; conditions: SMMC-7404, 48 h; in short: as §1

Q: With C[C@H]1[C@H](C)CC[C@]2(C(=O)Nc3cccc(Cl)c3)CC[C@]3(C)C(=CC(=O)[C@@H]4[C@@]5(C)C[C@@H](O)[C@H](O)[C@@](C)(CO)[C@@H]5CC[C@]43C)[C@H]12 as the compound, how does the IC50 read?
A: Its IC50 is 34.4 µM.

Q: For Cc1cccc(NC(=O)[C@]23CC[C@@H](C)[C@H](C)[C@H]2C2=CC(=O)[C@@H]4[C@@]5(C)C[C@@H](O)[C@H](O)[C@@](C)(CO)[C@@H]5CC[C@@]4(C)[C@]2(C)CC3)c1, which IC50 is on record?
A: Its IC50 is 16.1 µM.

Q: For Cc1ccc(NC(=O)[C@]23CC[C@@H](C)[C@H](C)[C@H]2C2=CC(=O)[C@@H]4[C@@]5(C)C[C@@H](O)[C@H](O)[C@@](C)(CO)[C@@H]5CC[C@@]4(C)[C@]2(C)CC3)cc1Cl, which IC50 is on record?
A: The IC50 was 20.6 µM.

Q: With C[C@H]1[C@H](C)CC[C@]2(C(=O)Nc3cccc(Br)c3)CC[C@]3(C)C(=CC(=O)[C@@H]4[C@@]5(C)C[C@@H](O)[C@H](O)[C@@](C)(CO)[C@@H]5CC[C@]43C)[C@H]12 as the compound, how does the IC50 read?
A: Its IC50 is 22.4 µM.

Q: For C[C@H]1[C@H](C)CC[C@]2(C(=O)Nc3ccc(Br)c(F)c3)CC[C@]3(C)C(=CC(=O)[C@@H]4[C@@]5(C)C[C@@H](O)[C@H](O)[C@@](C)(CO)[C@@H]5CC[C@]43C)[C@H]12, which IC50 is on record?
A: Its IC50 is 17.4 µM.

tested on: HUVEC; assay: Cytotoxicity against human HUVEC cells after 48 hrs by MTT assay; type: cell-based; conditions: not given; in short: as §1

Q: Which IC50 does the source give for C[C@H]1[C@H](C)CC[C@]2(C(=O)Nc3cccc(Cl)c3)CC[C@]3(C)C(=CC(=O)[C@@H]4[C@@]5(C)C[C@@H](O)[C@H](O)[C@@](C)(CO)[C@@H]5CC[C@]43C)[C@H]12 here?
A: Its IC50 is over 100 µM.

Q: With Cc1cccc(NC(=O)[C@]23CC[C@@H](C)[C@H](C)[C@H]2C2=CC(=O)[C@@H]4[C@@]5(C)C[C@@H](O)[C@H](O)[C@@](C)(CO)[C@@H]5CC[C@@]4(C)[C@]2(C)CC3)c1 as the compound, how does the IC50 read?
A: The IC50 was over 100 µM.

Q: With Cc1ccc(NC(=O)[C@]23CC[C@@H](C)[C@H](C)[C@H]2C2=CC(=O)[C@@H]4[C@@]5(C)C[C@@H](O)[C@H](O)[C@@](C)(CO)[C@@H]5CC[C@@]4(C)[C@]2(C)CC3)cc1Cl as the compound, how does the IC50 read?
A: The IC50 was over 100 µM.

Q: For C[C@H]1[C@H](C)CC[C@]2(C(=O)Nc3cccc(Br)c3)CC[C@]3(C)C(=CC(=O)[C@@H]4[C@@]5(C)C[C@@H](O)[C@H](O)[C@@](C)(CO)[C@@H]5CC[C@]43C)[C@H]12, which IC50 is on record?
A: The IC50 was over 100 µM.

Q: With C[C@H]1[C@H](C)CC[C@]2(C(=O)Nc3ccc(Br)c(F)c3)CC[C@]3(C)C(=CC(=O)[C@@H]4[C@@]5(C)C[C@@H](O)[C@H](O)[C@@](C)(CO)[C@@H]5CC[C@]43C)[C@H]12 as the compound, how does the IC50 read?
A: The IC50 was over 100 µM.
